Measured values: ChEMBL document CHEMBL1129596, “Synthesis, biological activity, and molecular modeling of selective 5-HT(2C/2B) receptor antagonists” (J Med Chem, 1996)

Experiments:
[1] = target: T1, 5-hydroxytryptamine receptor 2C (Rattus norvegicus, UniProt P08909); test: Displacement of [3H]mesulergine from rat 5-HT2C receptor expressed in HEK293
T1 sequence (P08909 whole entry): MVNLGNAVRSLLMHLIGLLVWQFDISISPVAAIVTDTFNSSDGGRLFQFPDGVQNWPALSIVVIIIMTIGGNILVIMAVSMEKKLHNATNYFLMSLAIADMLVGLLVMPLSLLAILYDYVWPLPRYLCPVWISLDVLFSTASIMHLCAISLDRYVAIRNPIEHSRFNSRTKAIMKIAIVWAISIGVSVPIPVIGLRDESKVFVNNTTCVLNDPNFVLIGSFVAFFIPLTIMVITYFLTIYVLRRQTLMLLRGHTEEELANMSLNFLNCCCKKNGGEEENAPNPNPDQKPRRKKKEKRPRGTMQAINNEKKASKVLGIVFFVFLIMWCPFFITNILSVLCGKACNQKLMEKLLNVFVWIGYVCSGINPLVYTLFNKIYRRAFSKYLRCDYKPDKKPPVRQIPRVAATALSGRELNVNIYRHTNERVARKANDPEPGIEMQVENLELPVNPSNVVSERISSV
Method in brief: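 Binding to cloned rat 5-HT2C receptors expressed in HEK 293 cells, with [3H]mesulergine as radioligand. Each value is the mean of at least two determinations, each lying within 0.2 log unit of the mean.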

[2] = target: 5-hydroxytryptamine receptor 2A (Rattus norvegicus, UniProt P14842); test: Displacement of [3H]ketanserin from 5-HT2A receptor of rat frontal cortex; assay type: tissue-based
Chain of 5-hydroxytryptamine receptor 2A (P14842 whole entry): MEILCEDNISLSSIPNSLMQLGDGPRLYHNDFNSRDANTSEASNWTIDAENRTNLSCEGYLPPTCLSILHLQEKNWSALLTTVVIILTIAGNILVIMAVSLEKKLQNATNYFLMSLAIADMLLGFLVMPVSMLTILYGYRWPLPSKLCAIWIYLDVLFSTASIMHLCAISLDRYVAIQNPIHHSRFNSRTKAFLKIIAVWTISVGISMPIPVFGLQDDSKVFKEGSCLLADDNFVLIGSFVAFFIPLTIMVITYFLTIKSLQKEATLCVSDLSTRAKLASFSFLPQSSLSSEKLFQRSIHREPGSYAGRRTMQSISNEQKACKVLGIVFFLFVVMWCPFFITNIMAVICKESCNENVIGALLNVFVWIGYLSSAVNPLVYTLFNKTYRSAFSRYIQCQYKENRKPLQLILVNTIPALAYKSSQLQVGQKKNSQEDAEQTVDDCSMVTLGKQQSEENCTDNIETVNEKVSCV
Method in brief: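 Radioligand binding in rat frontal cortex membranes with [3H]ketanserin as the labelled ligand. Values are the mean of at least two determinations, each within 0.2 log unit of the mean.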

[3] = target: Serotonin receptor 2a and 2c (5HT2A and 5HT2C) (Rattus norvegicus) (UniProt P08909+P14842); test: Relative affinity for 5-hydroxytryptamine 2C over 5-hydroxytryptamine 2A receptors; assay type: protein assay
Chain of Serotonin receptor 2a and 2c (5HT2A and 5HT2C) (Rattus norvegicus) (P14842 whole entry, looked up, one chain of several): as the sequence (P14842 whole entry) above

[4] = target: 5-hydroxytryptamine receptor 2B (Rattus norvegicus, UniProt P30994); test: Inhibition of 5-HT binding to 5-HT2B receptor of Rat stomach fundus; assay type: tissue-based; details: read-out: pA2 (converted)
Chain of 5-hydroxytryptamine receptor 2B (P30994 whole entry): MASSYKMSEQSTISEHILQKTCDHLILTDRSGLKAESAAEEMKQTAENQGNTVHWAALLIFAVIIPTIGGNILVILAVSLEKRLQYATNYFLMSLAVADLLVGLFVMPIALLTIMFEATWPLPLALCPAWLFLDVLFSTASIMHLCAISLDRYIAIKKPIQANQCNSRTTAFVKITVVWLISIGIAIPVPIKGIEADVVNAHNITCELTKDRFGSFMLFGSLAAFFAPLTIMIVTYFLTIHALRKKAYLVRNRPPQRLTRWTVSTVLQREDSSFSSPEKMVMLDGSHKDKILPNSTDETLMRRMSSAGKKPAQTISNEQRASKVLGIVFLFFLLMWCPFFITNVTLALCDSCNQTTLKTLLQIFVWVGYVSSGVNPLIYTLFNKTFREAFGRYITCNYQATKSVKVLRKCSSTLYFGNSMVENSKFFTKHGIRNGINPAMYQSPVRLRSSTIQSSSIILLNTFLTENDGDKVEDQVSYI
Method in brief: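 Functional rather than binding assay: inhibition of 5-HT-induced contractions of isolated rat stomach fundus. Values are the mean of at least two determinations, each within 0.2 log unit of the mean.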

SMILES	Ki [1]	Ki [2]	Selectivity ratio [3]	Kb [4]
Cn1ccc2c3c(ccc21)N(C(=O)Nc1cccnc1)CC3	25.1 nM	2000 nM		15.8 nM
CCCn1ccc2cc3c(cc21)CCN3C(=O)Nc1cccnc1	12.6 nM	3160 nM	250	7.94 nM
Cc1coc2cc3c(cc12)CCN3C(=O)Nc1cccnc1	2.51 nM	398 nM	160	1.26 nM
O=C(Nc1cccnc1)N1CCc2cc3sccc3cc21	7.94 nM	251 nM	30	10 nM
Cn1ccc2cc3c(cc21)CCN3C(=O)Nc1cccnc1	5.01 nM	501 nM	100	3.16 nM
O=C(Nc1cccnc1)N1CCc2cc3[nH]ccc3cc21	126 nM	1580 nM	13	31.6 nM

More lines, in order of falling Ki [1], values ahead:

Ki [1]	Ki [2]	Selectivity ratio [3]	Kb [4]	SMILES
1260 nM				Cn1ccc2cc3c(cc21)N(C(=O)Nc1cccnc1)CC3
200 nM				Cn1ccc2c3c(ccc21)CCN3C(=O)Nc1cccnc1
63.1 nM	3160 nM	50		Cn1ccc2ccc3c(c21)CCN3C(=O)Nc1cccnc1
63.1 nM	5010 nM	80	12.6 nM	CN1CCc2cc3c(cc21)CCN3C(=O)Nc1cccnc1
50.1 nM	> 6310 nM	> 130	200 nM	O=C(Nc1cccnc1)N1CCc2cc3c(ccn3Cc3ccccc3)cc21
39.8 nM	3160 nM	80	20 nM	Cc1cc2cc3c(cc2n1C)CCN3C(=O)Nc1cccnc1
10 nM	3980 nM	400	6.31 nM	CC(C)n1ccc2cc3c(cc21)CCN3C(=O)Nc1cccnc1
7.94 nM	1260 nM	160	10 nM	CCn1ccc2cc3c(cc21)CCN3C(=O)Nc1cccnc1
